Experimental data from ChEMBL document CHEMBL4689842, “EUbOPEN Chemogenomics Library wave 1” (2021).
Values joined by “and” are separate entries in the source; they are usually repeats but may differ in a detail not shown here. Equal values may be shown once.

Test system: U2OS
Assay: Multiplex assay against U2OS
Assay type: toxicity, cell-based
Conditions: human
Outline: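 Live cells were stained at seeding with Hoechst33342, BioTracker Green Microtubule Cytoskeleton Dye, MitoTracker Red and Annexin V Alexa Fluor 680, then imaged on a CQ1 microscope at 37°C and 5% CO2 after compound addition. CellPathfinder machine-learning gating split cells into Hoechst high-intensity objects or normal cells. Normal cells were split into healthy, pyknosed or fragmented nuclei, and pyknosed cells into mitotic or apoptotic. Tubulin, mitochondrial-mass and membrane-permeability phenotypes are per cents of healthy-nucleus cells.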

[1] = 12 h, 1 µM, compound concentration 1 uM, replicate 1
[2] = 12 h, 1 µM, compound concentration 1 uM, replicate 2
[3] = 12 h, 10 µM, compound concentration 10 uM, replicate 1
[4] = 12 h, 10 µM, compound concentration 10 uM, replicate 2
[5] = 24 h, 1 µM, compound concentration 1 uM, replicate 1
[6] = 24 h, 1 µM, compound concentration 1 uM, replicate 2
[7] = 24 h, 10 µM, compound concentration 10 uM, replicate 1
[8] = 24 h, 10 µM, compound concentration 10 uM, replicate 2
[9] = 48 h, 1 µM, compound concentration 1 uM, replicate 1
[10] = 48 h, 1 µM, compound concentration 1 uM, replicate 2
[11] = 48 h, 10 µM, compound concentration 10 uM, replicate 1
[12] = 48 h, 10 µM, compound concentration 10 uM, replicate 2

Cc1ccc2c(c1)c1c(n2CCc2ccc(C)nc2)CCN(C)C1 [LATREPIRDINE]
Population Apoptotic (%) [1]: 53% | Population Fragmented Nuclei (%) [1]: 8% | Population Healthy Nuclei (%) [1]: 81% | Population Hoechst High Intensity Objects (%) [1]: 7% | Population Membrane Permeable-Phenotype (%) [1]: 6% | Population Mitochondria Different-Phenotype (%) [1]: 46% | Population Mitotic Cells (%) [1]: 46% | Population Normal (%) [1]: 92% | Population Pyknosed Nuclei (%) [1]: 9% | Population Tubulin-Different-Phenotype (%) [1]: 42% | Total Cell Count [1]: 147 | Population Apoptotic (%) [2]: 100% | Population Fragmented Nuclei (%) [2]: 27% | Population Healthy Nuclei (%) [2]: 67% | Population Hoechst High Intensity Objects (%) [2]: 16% | Population Membrane Permeable-Phenotype (%) [2]: 5% | Population Mitochondria Different-Phenotype (%) [2]: 27% | Population Mitotic Cells (%) [2]: 0% | Population Normal (%) [2]: 83% | Population Pyknosed Nuclei (%) [2]: 4% | Population Tubulin-Different-Phenotype (%) [2]: 27% | Total Cell Count [2]: 61 | Population Apoptotic (%) [3]: 47% | Population Fragmented Nuclei (%) [3]: 11% | Population Healthy Nuclei (%) [3]: 64% | Population Hoechst High Intensity Objects (%) [3]: 7% | Population Membrane Permeable-Phenotype (%) [3]: 21% | Population Mitochondria Different-Phenotype (%) [3]: 97% | Population Mitotic Cells (%) [3]: 52% | Population Normal (%) [3]: 92% | Population Pyknosed Nuclei (%) [3]: 24% | Total Cell Count [3]: 142 | Population Apoptotic (%) [4]: 88% | Population Fragmented Nuclei (%) [4]: 7% | Population Healthy Nuclei (%) [4]: 65% | Population Hoechst High Intensity Objects (%) [4]: 8% | Population Membrane Permeable-Phenotype (%) [4]: 42% | Population Mitochondria Different-Phenotype (%) [4]: 100% | Population Mitotic Cells (%) [4]: 11% | Population Normal (%) [4]: 91% | Population Pyknosed Nuclei (%) [4]: 26% | Population Tubulin-Different-Phenotype (%) [4]: 100% | Total Cell Count [4]: 103 | Population Apoptotic (%) [5]: 47% | Population Fragmented Nuclei (%) [5]: 6% | Population Healthy Nuclei (%) [5]: 83% | Population Hoechst High Intensity Objects (%) [5]: 3% | Population Membrane Permeable-Phenotype (%) [5]: 4% | Population Mitochondria Different-Phenotype (%) [5]: 38% | Population Mitotic Cells (%) [5]: 52% | Population Normal (%) [5]: 96% | Population Pyknosed Nuclei (%) [5]: 10% | Population Tubulin-Different-Phenotype (%) [5]: 30% | Total Cell Count [5]: 166 | Population Apoptotic (%) [6]: 55% | Population Fragmented Nuclei (%) [6]: 23% | Population Healthy Nuclei (%) [6]: 67% | Population Hoechst High Intensity Objects (%) [6]: 13% | Population Membrane Permeable-Phenotype (%) [6]: 10% | Population Mitochondria Different-Phenotype (%) [6]: 27% | Population Mitotic Cells (%) [6]: 44% | Population Normal (%) [6]: 86% | Population Pyknosed Nuclei (%) [6]: 8% | Population Tubulin-Different-Phenotype (%) [6]: 14% | Total Cell Count [6]: 74 | Population Apoptotic (%) [7]: 71% | Population Fragmented Nuclei (%) [7]: 12% | Population Healthy Nuclei (%) [7]: 54% | Population Hoechst High Intensity Objects (%) [7]: 8% | Population Membrane Permeable-Phenotype (%) [7]: 24% | Population Mitochondria Different-Phenotype (%) [7]: 97% | Population Mitotic Cells (%) [7]: 28% | Population Normal (%) [7]: 91% | Population Pyknosed Nuclei (%) [7]: 33% | Population Tubulin-Different-Phenotype (%) [7]: 100% | Total Cell Count [7]: 172 | Population Apoptotic (%) [8]: 76% | Population Fragmented Nuclei (%) [8]: 4% | Population Healthy Nuclei (%) [8]: 56% | Population Hoechst High Intensity Objects (%) [8]: 4% | Population Membrane Permeable-Phenotype (%) [8]: 56% | Population Mitochondria Different-Phenotype (%) [8]: 100% | Population Mitotic Cells (%) [8]: 24% | Population Normal (%) [8]: 95% | Population Pyknosed Nuclei (%) [8]: 38% | Total Cell Count [8]: 119 | Population Apoptotic (%) [9]: 40% | Population Fragmented Nuclei (%) [9]: 4% | Population Healthy Nuclei (%) [9]: 81% | Population Hoechst High Intensity Objects (%) [9]: 2% | Population Membrane Permeable-Phenotype (%) [9]: 6% | Population Mitochondria Different-Phenotype (%) [9]: 11% | Population Mitotic Cells (%) [9]: 59% | Population Normal (%) [9]: 97% | Population Pyknosed Nuclei (%) [9]: 13% | Population Tubulin-Different-Phenotype (%) [9]: 22% | Total Cell Count [9]: 150 | Population Apoptotic (%) [10]: 60% | Population Fragmented Nuclei (%) [10]: 17% | Population Healthy Nuclei (%) [10]: 75% | Population Hoechst High Intensity Objects (%) [10]: 10% | Population Membrane Permeable-Phenotype (%) [10]: 16% | Population Mitochondria Different-Phenotype (%) [10]: 8% | Population Mitotic Cells (%) [10]: 40% | Population Normal (%) [10]: 89% | Population Pyknosed Nuclei (%) [10]: 7% | Population Tubulin-Different-Phenotype (%) [10]: 10% | Total Cell Count [10]: 68 | Population Apoptotic (%) [11]: 64% | Population Fragmented Nuclei (%) [11]: 14% | Population Healthy Nuclei (%) [11]: 43% | Population Hoechst High Intensity Objects (%) [11]: 6% | Population Membrane Permeable-Phenotype (%) [11]: 28% | Population Mitochondria Different-Phenotype (%) [11]: 90% | Population Mitotic Cells (%) [11]: 35% | Population Normal (%) [11]: 93% | Population Pyknosed Nuclei (%) [11]: 41% | Population Tubulin-Different-Phenotype (%) [11]: 95% | Total Cell Count [11]: 240 | Population Apoptotic (%) [12]: 62% | Population Fragmented Nuclei (%) [12]: 13% | Population Healthy Nuclei (%) [12]: 44% | Population Hoechst High Intensity Objects (%) [12]: 5% | Population Membrane Permeable-Phenotype (%) [12]: 52% | Population Mitochondria Different-Phenotype (%) [12]: 94% | Population Mitotic Cells (%) [12]: 37% | Population Normal (%) [12]: 95% | Population Pyknosed Nuclei (%) [12]: 42% | Population Tubulin-Different-Phenotype (%) [12]: 97% | Total Cell Count [12]: 156

C[C@]1(O)C[C@@H](c2nc(-c3ccc4ccc(-c5ccccc5)nc4c3)c3c(N)nccn32)C1 [LINSITINIB]
Population Apoptotic (%) [1]: 57% and 35% | Population Fragmented Nuclei (%) [1]: 10% and 3% | Population Healthy Nuclei (%) [1]: 79% and 85% | Population Hoechst High Intensity Objects (%) [1]: 2% and 4% | Population Mitochondria Different-Phenotype (%) [1]: 17% and 28% | Population Mitotic Cells (%) [1]: 42% and 64% | Population Normal (%) [1]: 97% and 95% | Population Pyknosed Nuclei (%) [1]: 9% and 11% | Population Tubulin-Different-Phenotype (%) [1]: 50% | Total Cell Count [1]: 132 and 196 | Population Apoptotic (%) [2]: 50% and 33% | Population Fragmented Nuclei (%) [2]: 13% and 5% | Population Healthy Nuclei (%) [2]: 81% and 89% | Population Hoechst High Intensity Objects (%) [2]: 8% and 19% | Population Membrane Permeable-Phenotype (%) [2]: 39% and 16% | Population Mitochondria Different-Phenotype (%) [2]: 16% and 25% | Population Mitotic Cells (%) [2]: 50% and 66% | Population Normal (%) [2]: 91% and 80% | Population Pyknosed Nuclei (%) [2]: 5% and 4% | Population Tubulin-Different-Phenotype (%) [2]: 45% and 28% | Total Cell Count [2]: 83 and 65 | Population Apoptotic (%) [5]: 48% and 53% | Population Fragmented Nuclei (%) [5]: 4% | Population Healthy Nuclei (%) [5]: 76% and 87% | Population Membrane Permeable-Phenotype (%) [5]: 23% and 8% | Population Mitochondria Different-Phenotype (%) [5]: 20% and 22% | Population Mitotic Cells (%) [5]: 51% and 46% | Population Normal (%) [5]: 94% and 98% | Population Pyknosed Nuclei (%) [5]: 11% and 8% | Population Tubulin-Different-Phenotype (%) [5]: 41% and 33% | Total Cell Count [5]: 180 and 194 | Population Fragmented Nuclei (%) [6]: 12% and 8% | Population Healthy Nuclei (%) [6]: 79% and 84% | Population Membrane Permeable-Phenotype (%) [6]: 27% and 13% | Population Mitochondria Different-Phenotype (%) [6]: 19% and 28% | Population Mitotic Cells (%) [6]: 60% and 100% | Population Normal (%) [6]: 95% and 86% | Population Pyknosed Nuclei (%) [6]: 7% | Population Tubulin-Different-Phenotype (%) [6]: 28% and 38% | Total Cell Count [6]: 114 and 78
